{"data": "Published values gathered from unrelated publications", "organism": "Staphylococcus aureus", "observed": "microbial growth", "note": "Lines come from different studies, so protocols differ."}
{"Structure (SMILES)": "O=C(O)c1cn(C2CC2)c2cc(N3CCNCC3)c(F)cc2c1=O", "method": "broth dilution", "strain": "ATCC11632", "time": "18 h", "MIC": "< 5 µg/mL"}
{"Structure (SMILES)": "O=C(O)CN1C(=O)/C(=C/c2ccc(-c3ccc(N(c4ccccc4)c4ccccc4)cc3)cc2)SC1=S", "method": "broth dilution", "strain": "ATCC6538", "MIC": "3.9 µg/mL"}
{"Structure (SMILES)": "CC1(C)S[C@@H]2[C@H](NC(=O)[C@H](N)c3ccccc3)C(=O)N2[C@H]1C(=O)O", "method": "broth dilution", "strain": "16162", "MIC": "16 µg/mL"}
{"Structure (SMILES)": "CNC(=O)c1ccc(C)c(-n2c(C)cc(OCc3ccc(F)cc3F)c(Br)c2=O)c1", "strain": "NCTC8325", "MIC": "> 30 µM"}
{"Structure (SMILES)": "C/C=C(\\C)c1cc(OC(=O)c2c(C)c(Cl)c(O)c(Cl)c2O)c(C)c(O)c1C(=O)O", "method": "broth dilution", "strain": "ATCC29213", "MIC": "64 µg/mL"}
{"Structure (SMILES)": "COc1ccc(-c2ccc3c(N4CCOCC4)nc(N4C[C@@H](C)O[C@@H](C)C4)nc3n2)cc1CO", "strain": "NCTC8325", "MIC": "> 30 µM"}
{"Structure (SMILES)": "CC(C)Oc1c(NC(=O)c2ccc(NC(=O)[C@H](CC(N)=O)NC(=O)c3ccc(NC(=O)c4ccc(F)cc4)cc3)cc2)ccc(C(=O)Nc2ccc(C(=O)O)cc2)c1O", "strain": "ATCC29213", "MIC": "2 µg/mL"}
{"Structure (SMILES)": "CS(=O)(=O)CCNCc1ccc(-c2ccc3ncnc(Nc4ccc(OCc5cccc(F)c5)c(Cl)c4)c3c2)o1", "strain": "NCTC8325", "MIC": "> 30 µM"}
{"Structure (SMILES)": "Cc1ccc2nc(-c3ccc(Cl)cc3)n(Cc3ccccc3Cl)c2c1", "method": "broth dilution", "strain": "ATCC29213 MSSA", "MIC": "64 µg/mL"}
{"Structure (SMILES)": "COC1/C=C/OC2(C)Oc3c(C)c(O)c4c(O)c(c5c(nc6cc(C)ccn65)c4c3C2=O)NC(=O)/C(C)=C\\C=C\\C(C)C(O)C(C)C(O)C(C)C(OC(C)=O)C1C (stereo not drawn)", "MIC": "≤ 0.06 µg/mL"}
{"Structure (SMILES)": "CN(C)[C@@H]1C(O)=C(C(N)=O)C(=O)[C@@]2(O)C(O)=C3C(=O)c4c(O)cccc4[C@@](C)(O)[C@H]3C[C@@H]12", "strain": "ATCC43300", "MIC": "2 µg/mL"}
{"Structure (SMILES)": "Cc1cc(/C=C2\\Sc3ccccc3N2CCCN2CCCCC2)c2ccccc2[n+]1C.[I-]", "method": "broth dilution", "strain": "ATCCBAA44", "MIC": "8 µg/mL"}
{"Structure (SMILES)": "CC(C)Oc1c(NC(=O)c2ccc(NC(=O)[C@H](CC(N)=O)NC(=O)c3cccc(-c4cccc(C#N)c4)c3)cc2)ccc(C(=O)Nc2ccc(C(=O)O)cc2)c1O", "strain": "ATCC29213", "MIC": "> 64 µg/mL"}
{"Structure (SMILES)": "CNC(=O)c1cc(Oc2ccc(NC(=O)NC(C)(C)C)cc2)ccn1", "strain": "NCTC8325", "MIC": "> 100 µM"}
{"Structure (SMILES)": "CCCCCCC#Cc1cncc(-c2nnc(SCc3ccc(Cl)c(F)c3)n2C)c1", "strain": "MRSA", "setting": "drug-resistant strain", "MIC": "≥ 20 µg/mL"}
{"Structure (SMILES)": "OCCn1cc(-c2cnc3nnn(Cc4ccc5ncccc5c4)c3n2)cn1", "strain": "NCTC8325", "MIC": "> 30 µM"}
{"Structure (SMILES)": "O=C(CCc1ccc(O)c(O)c1)NCCCCCCCC[P+](c1ccccc1)(c1ccccc1)c1ccccc1.[Br-]", "method": "broth dilution", "strain": "ATCC43300 MRSA", "time": "18 h", "MIC": "> 32 µg/mL"}
{"Structure (SMILES)": "COC(=O)Nc1ccc(-c2nc(N3CCOCC3)c3cnn(C4CCN(Cc5cccnc5)CC4)c3n2)cc1", "strain": "NCTC8325", "MIC": "> 30 µM"}
{"Structure (SMILES)": "CN(C)[C@@H]1C(O)=C(C(N)=O)C(=O)[C@@]2(O)C(O)=C3C(=O)c4c(O)cccc4[C@@](C)(O)[C@H]3C[C@@H]12", "strain": "129", "setting": "clinical isolate", "MIC": "≤ 0.1 µM"}
{"Structure (SMILES)": "CCN(CC)CCNC(=O)c1c(C)[nH]c(/C=C2\\C(=O)Nc3ccc(F)cc32)c1C", "strain": "NCTC8325", "MIC": "> 30 µM"}
{"Structure (SMILES)": "Cc1ccc2nc(-c3cc(Br)ccc3O)[nH]c2c1", "method": "broth dilution", "strain": "ATCC29213 MSSA", "MIC": "64 µg/mL"}
